ChEMBL document CHEMBL1148495, “Racemic and chiral sulfoxides as potential prodrugs of the COX-2 inhibitors Vioxx and Arcoxia” (Bioorg Med Chem Lett, 2006)
Converted amounts (≈) assume the structure as drawn.

Tests used:
Liver microsomes [1] = test: Stability in human liver microsomes; type: ADME, Microsome
Summary of the method: (§1)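 Compound at 5 µM was incubated with human or rat liver microsomes (1 mg/mL microsomal protein) for 30 min at 37 °C. Result is given as % metabolism.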

[2] = Cmax in Wistar rat at 1 mg/kg, po; type: ADME, organism-based; set-up: dose 1 mg/kg, route oral; settings: in vivo
Summary of the method: (§2)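 Male Wistar rats given a single oral dose of 1 mg/kg as a suspension in 0.5% methylcellulose with 0.1% Tween 80. Plasma levels of sulfoxide prodrug and sulfone parent were followed over time. Cmax, tmax and AUC0-t are reported as means (n = 2–3) with SD.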

[3] = AUC(0-t) in Wistar rat at 1 mg/kg, po; type: ADME, organism-based; set-up: dose 1 mg/kg, route oral; settings: plasma; summary of the method: as §2
Rattus norvegicus [4] = test: AUC(0-t) for parent compound after prodrug dosing in Wistar rat at 1 mg/kg, po; type: ADME, organism-based, Plasma; set-up: dose 1 mg/kg, route oral; settings: in vivo; summary of the method: as §2
Rattus norvegicus [5] = test: Inhibition of adjuvant-induced arthritis in Wistar rat at 1 mg/kg, po; type: functional
Summary of the method: (§3)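 Adjuvant-induced arthritis in male Wistar rats, therapeutic protocol. Compounds were given orally once daily for 7 days, starting on day 14 after arthritis induction. Paw edema was measured 24 h after the last dose and expressed as % inhibition.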

Rattus norvegicus [6] = test: Inhibition of yeast-induced pyresis in Wistar rat at 3 mg/kg, po; type: functional
Summary of the method: (§4)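 Yeast-induced pyresis, an acute model run as a therapeutic protocol. Compounds were given as a single oral dose. Temperature was recorded at 1 h intervals from 1 to 5 h after dosing and expressed as % inhibition.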

Rattus norvegicus [7] = test: Cmax for parent compound after prodrug dosing in Wistar rat at 1 mg/kg, po; type: ADME, organism-based; set-up: dose 1 mg/kg, route oral; settings: in vivo; summary of the method: as §2
Rattus norvegicus [8] = test: Tmax for parent compound after prodrug dosing in Wistar rat at 1 mg/kg, po; type: ADME, organism-based; set-up: dose 1 mg/kg, route oral; settings: in vivo; summary of the method: as §2
Liver microsomes [9] = test: Stability in rat liver microsomes; type: ADME, Microsome; summary of the method: as §1
[10] = Solubility in SGF at pH 1.8; type: physicochemical
[11] = Tmax in Wistar rat at 1 mg/kg, po; type: ADME, organism-based; set-up: dose 1 mg/kg, route oral; settings: in vivo; summary of the method: as §2
[12] = Solubility in PBS at pH 7.2; type: physicochemical
[13] = target: T1, Prostaglandin G/H synthase 2 (Homo sapiens, UniProt P35354); test: Inhibition of COX2 in human whole blood; type: tissue-based
T1 sequence (P35354 whole entry): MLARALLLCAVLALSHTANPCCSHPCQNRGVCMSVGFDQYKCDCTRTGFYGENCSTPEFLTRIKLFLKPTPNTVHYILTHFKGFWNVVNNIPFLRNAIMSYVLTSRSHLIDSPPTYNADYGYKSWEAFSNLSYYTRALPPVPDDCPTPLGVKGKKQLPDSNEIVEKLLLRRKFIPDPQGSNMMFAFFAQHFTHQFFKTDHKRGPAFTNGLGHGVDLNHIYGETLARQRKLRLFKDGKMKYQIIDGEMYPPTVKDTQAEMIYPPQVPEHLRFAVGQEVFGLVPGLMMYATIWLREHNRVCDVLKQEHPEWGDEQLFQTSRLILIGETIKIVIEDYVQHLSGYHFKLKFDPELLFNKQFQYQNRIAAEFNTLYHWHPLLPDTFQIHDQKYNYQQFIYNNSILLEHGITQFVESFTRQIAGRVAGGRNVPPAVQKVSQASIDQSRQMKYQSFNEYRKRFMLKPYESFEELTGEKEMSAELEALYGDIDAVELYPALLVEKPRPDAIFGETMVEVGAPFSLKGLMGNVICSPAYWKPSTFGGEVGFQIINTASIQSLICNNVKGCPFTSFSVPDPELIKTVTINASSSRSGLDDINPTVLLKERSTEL

Rattus norvegicus [14] = test: Inhibition of yeast-induced pyresis in Wistar rat at 1 mg/kg, po; type: functional; summary of the method: as §4
Rattus norvegicus [15] = test: Inhibition of adjuvant-induced arthritis in Wistar rat at 0.3 mg/kg, po; type: functional; summary of the method: as §3
[16] = target: T2, Prostaglandin G/H synthase 2 (Homo sapiens) (UniProt P35354); test: Inhibition of COX2 in human whole blood at 10 uM; type: tissue-based
T2 sequence (whole entry): T1 sequence (P35354 whole entry)

Row | Compound | Stability (Liver microsomes [1]) | Cmax [2] | AUC(0-t) [3] | AUC (Rattus norvegicus [4]) | inhibition in vivo at 1 mg/kg (Rattus norvegicus [5]) | inhibition in vivo at 3 mg/kg (Rattus norvegicus [6]) | Cmax (Rattus norvegicus [7]) | Tmax (Rattus norvegicus [8]) | Stability (Liver microsomes [9]) | solubility [10] | Tmax [11] | solubility [12] | IC50 [13] | inhibition in vivo at 1 mg/kg (Rattus norvegicus [14]) | inhibition in vivo at 0.3 mg/kg (Rattus norvegicus [15]) | inhibition [16]
1 | Cc1ccc(-c2ncc(Cl)cc2-c2ccc([S+](C)[O-])cc2)cn1 (stereo not drawn) | 6% | 133 ng/mL | 578 ng·h/mL | 803 ng·h/mL | 67% | 49% | 254 ng/mL | 18 min | 21% | > 1000 µg/mL | 36 min | > 1000 µg/mL | 3.7 µM |  |  | 
2 | C[S+]([O-])c1ccc(C2=C(c3ccccc3)C(=O)OC2)cc1 (stereo not drawn) | 5% | 334 ng/mL | 318 ng·h/mL | 979 ng·h/mL |  |  | 468 ng/mL | 24 min | 35% | 717 µg/mL (≈ 2400 µM) | 18 min | 537 µg/mL (≈ 1800 µM) | 4.93 µM | 56% | 72% | 
3 | C[S@@+]([O-])c1ccc(C2=C(c3ccccc3)C(=O)OC2)cc1 | 1% |  |  |  |  |  |  |  | 49% |  |  |  |  |  |  | 
4 | Cc1ccc(-c2ncc(Cl)cc2-c2ccc([S@@+](C)[O-])cc2)cn1 | 5% |  |  |  |  |  |  |  | 26% |  |  |  |  |  |  | 24.4%
5 | Cc1ccc(-c2ncc(Cl)cc2-c2ccc(S(C)(=O)=O)cc2)cn1 [ETORICOXIB] | 4% | 427 ng/mL | 1660 ng·h/mL |  | 60% | 81% |  |  | 6% | > 1000 µg/mL | 18 min | 104 µg/mL (≈ 290 µM) |  |  |  | 
6 | C[S@+]([O-])c1ccc(C2=C(c3ccccc3)C(=O)OC2)cc1 | 4% |  |  |  |  |  |  |  | 40% |  |  |  |  |  |  | 
7 | Cc1ccc(-c2ncc(Cl)cc2-c2ccc([S@+](C)[O-])cc2)cn1 | 2% |  |  |  |  |  |  |  | 17% |  |  |  | 3.5 µM |  |  | 
8 | CS(=O)(=O)c1ccc(C2=C(c3ccccc3)C(=O)OC2)cc1 [ROFECOXIB] |  | 237 ng/mL | 531 ng·h/mL |  |  |  |  |  | 38% | 16 µg/mL (≈ 50.9 µM) | 24 min | 15 µg/mL (≈ 47.7 µM) |  | 48% | 41% | 
